Measurements from different studies.
Compare with care: the assays were run in different laboratories.
PTGS1: Prostaglandin G/H synthase 1 (PTGS1, Ovis aries, UniProt P05979)
Organic anion transporter 3: Organic anion transporter 3 (Mus musculus, UniProt O88909)

CC1(CN)CCN(c2cnc3c(Sc4ccncc4Cl)n[nH]c3n2)CC1  IC50 (Tyrosine-protein phosphatase non-receptor type 11 (PTPN11, Homo sapiens, UniProt Q06124); enzyme activity, inhibitor): > 100 µM
COc1cc(C(=O)OCCCN2CCCN(CCCOC(=O)c3cc(OC)c(OC)c(OC)c3)CC2)cc(OC)c1OC  IC50 (Equilibrative nucleoside transporter 2 (Homo sapiens, UniProt Q14542); transporter uptake, inhibitor, radiometric; oocytes): 256 µM
COc1ccc(-c2csc(=NN=Cc3c(C)ccc(C(C)C)c3O)n2-c2ccccc2Cl)cc1  IC50 (PTGS1; enzyme activity, inhibitor, absorbance): 9.87 µM
CCCC(=O)NCCCN1CCc2c([nH]c3ccc(Cl)cc23)C1  IC50 (Sodium-dependent serotonin transporter (SLC6A4, Homo sapiens, UniProt P31645); transporter uptake, inhibitor): 96.2 µM
Nc1ncnc2c1ncn2[C@@H]1O[C@H](CO)[C@@H](O)[C@H]1O  IC50 (Organic anion transporter 3; transporter uptake, inhibitor, radiometric; oocytes): 930 µM
CC(=O)N[C@H]1C(O)O[C@H](CO)[C@@H](O[C@@H]2O[C@H](CO)[C@H](O)[C@H](O)[C@H]2O)[C@@H]1O (stereo partly shown)  Kd (Galectin-7 (LGALS7, Homo sapiens, UniProt P47929); binding, ITC): 225 µM
Cn1c(=O)c2c(ncn2C)n(C)c1=O  IC50 (Organic anion transporter 3; transporter uptake, inhibitor, radiometric; oocytes): 7.5 µM
N=c1c[n+](N2CCOCC2)[n-]o1  IC50 (NAD-dependent protein deacetylase sirtuin-3, mitochondrial (SIRT3, Homo sapiens, UniProt Q9NTG7); enzyme activity, inhibitor): 35 µM
COc1ccc(-n2c(-c3ccccc3)csc2=NN=Cc2c(C)ccc(C(C)C)c2O)cc1  IC50 (PTGS1; enzyme activity, inhibitor, absorbance): 14.3 µM
O=c1cc(-c2ccc(O)cc2)oc2c([C@@H]3OC[C@H](O)[C@H](O)[C@H]3O)c(O)c([C@@H]3O[C@H](CO)[C@@H](O)[C@H](O)[C@H]3O)c(O)c12  Kd (Calcium/calmodulin-dependent protein kinase type II subunit delta (CAMK2D, Homo sapiens, UniProt Q13557); binding, SPR): 140 µM
